Assay results: ChEMBL document CHEMBL1139031, “Synthesis and insecticidal activity of fluorinated 2-(2,6-dichloro-4-trifluoromethylphenyl)-2,4,5,6-tetrahydrocyclopentapyrazoles” (Bioorg Med Chem Lett, 2006)

biological target: T1, GABA receptor subunit (Musca domestica, UniProt Q75NA5); experiment: Displacement of [3H]EBOB from housefly neuronal membrane GABA receptor; conditions: not given
T1 sequence (Q75NA5 whole entry): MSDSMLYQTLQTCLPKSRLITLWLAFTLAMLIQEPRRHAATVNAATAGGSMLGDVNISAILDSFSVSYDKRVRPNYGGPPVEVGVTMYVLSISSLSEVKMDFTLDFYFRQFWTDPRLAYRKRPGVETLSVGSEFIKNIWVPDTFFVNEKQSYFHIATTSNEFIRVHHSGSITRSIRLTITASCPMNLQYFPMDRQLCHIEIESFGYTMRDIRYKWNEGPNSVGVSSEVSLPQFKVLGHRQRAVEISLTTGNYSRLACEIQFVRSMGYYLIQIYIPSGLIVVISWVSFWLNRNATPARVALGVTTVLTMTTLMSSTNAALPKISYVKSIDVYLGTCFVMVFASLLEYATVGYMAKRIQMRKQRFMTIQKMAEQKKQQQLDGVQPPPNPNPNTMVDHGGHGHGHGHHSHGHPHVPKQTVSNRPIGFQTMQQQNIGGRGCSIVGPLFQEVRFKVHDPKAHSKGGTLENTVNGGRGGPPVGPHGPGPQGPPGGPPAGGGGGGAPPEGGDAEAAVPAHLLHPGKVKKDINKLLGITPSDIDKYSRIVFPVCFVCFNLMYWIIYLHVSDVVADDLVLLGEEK
How it was run: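 Housefly neuronal membranes (0.5–1.0 mg/mL in added buffer) with 5.2 nM [3H]EBOB in ice-cold 10 mM phosphate, 300 mM NaCl, pH 7.5; DMSO compound solutions. Incubated 45 min at 24 °C, then filtered on polyethylenimine-soaked glass fiber; bound radioactivity counted. Membrane-free wells served as controls. Actives were retested at 24–48 final concentrations, and IC50 was taken at 50% of maximal inhibition.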

Structure (SMILES)	IC50
COC1(C)c2cn(-c3c(Cl)cc(C(F)(F)F)cc3Cl)nc2CC1F (stereo unspecified)	0.1 µM
FC(F)(F)c1cc(Cl)c(-n2cc3c(n2)C(F)(F)CC3(F)F)c(Cl)c1	0.074 µM

biological target: not listed separately; experiment: Selectivity for housefly GABA receptor over mouse GABA receptor; conditions: not given

Structure (SMILES)	selectivity ratio
CC1(O)c2cn(-c3c(Cl)cc(C(F)(F)F)cc3Cl)nc2CC1(F)F (stereo unspecified)	23
CC1(O)c2cn(-c3c(Cl)cc(C(F)(F)F)cc3Cl)nc2C(F)C1F (stereo unspecified)	> 28
COC1(C)c2cn(-c3c(Cl)cc(C(F)(F)F)cc3Cl)nc2CC1F (stereo unspecified)	120
FC(F)(F)c1cc(Cl)c(-n2cc3c(n2)CCC3)c(Cl)c1	19
FC(F)(F)c1cc(Cl)c(-n2cc3c(n2)C(F)(F)CC3(F)F)c(Cl)c1	4

tested on: Musca domestica; experiment: Insecticidal activity against housefly at 100 mM by contact assay; assay type: functional; conditions: not given
How it was run: (§1)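 Newly emerged houseflies were CO2-sedated and fed 10% sucrose for 2–4 h. Compound in DMSO with isopropanol was rolled to coat glass tubes and air-dried for 24–48 h, with a DMSO-only control. Twenty flies, sedated by refrigeration at 0–4 °C, were placed in each tube. Healthy, moribund and dead flies were counted after 24 h.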

Structure (SMILES)	Activity
FC(F)(F)c1cc(Cl)c(-n2cc3c(n2)CCC3)c(Cl)c1	30%

same assay, conditions: Musca domestica; read-out: LD50 (the source's name)

Structure (SMILES)	LC50
FC1c2nn(-c3c(Cl)cc(C(F)(F)F)cc3Cl)cc2C(F)(F)C1F (stereo unspecified)	400 µM

tested on: Musca domestica; experiment: Insecticidal activity against housefly by contact assay; assay type: functional; parameters: concentration or dose not given beside the values; conditions: not given; how it was run: as §1

Structure (SMILES)	Activity
CC1(O)c2cn(-c3c(Cl)cc(C(F)(F)F)cc3Cl)nc2CC1(F)F (stereo unspecified)	72%
CC1(O)c2cn(-c3c(Cl)cc(C(F)(F)F)cc3Cl)nc2C(F)C1F (stereo unspecified)	100%
O=C1CC(F)(F)c2nn(-c3c(Cl)cc(C(F)(F)F)cc3Cl)cc21	6%
COC1CC(F)(F)c2nn(-c3c(Cl)cc(C(F)(F)F)cc3Cl)cc21 (stereo unspecified)	22%
O=C1c2cn(-c3c(Cl)cc(C(F)(F)F)cc3Cl)nc2CC1(F)F	6%
CC1(F)CC(F)(F)c2nn(-c3c(Cl)cc(C(F)(F)F)cc3Cl)cc21 (stereo unspecified)	16.7%
FC(F)(F)c1cc(Cl)c(-n2cc3c(n2)C(F)(F)CC3(F)F)c(Cl)c1	93.9%

tested on: Ctenocephalides felis; experiment: Insecticidal activity against cyclodiene resistant allele-homozygous serine S/S flea by contact assay; assay type: functional; conditions: read-out: LC50
How it was run: (§2)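 Contact vial assay with cat fleas of the cyclodiene-resistant homozygous serine (CO) or sensitive homozygous alanine (ARC) strain. Compound in DMSO was dried onto a glass-fiber disk for 24–48 h, and a DMSO-only disk was the control. Twenty newly emerged fleas, sedated at 0–4 °C, were sealed in each vial and held in the dark. Dead fleas were counted after 24 h, and percentage mortality was calculated.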

Structure (SMILES)	LC50
FC(F)(F)c1cc(Cl)c(-n2cc3c(n2)CCC3)c(Cl)c1	8000 µM

same assay, conditions: read-out: LD50 (the source's name)

Structure (SMILES)	LC50
CC1(O)c2cn(-c3c(Cl)cc(C(F)(F)F)cc3Cl)nc2CC1(F)F (stereo unspecified)	10000 µM
CC1(O)c2cn(-c3c(Cl)cc(C(F)(F)F)cc3Cl)nc2C(F)C1F (stereo unspecified)	5000 µM
FC1c2nn(-c3c(Cl)cc(C(F)(F)F)cc3Cl)cc2C(F)(F)C1F (stereo unspecified)	< 500 µM
FC(F)(F)c1cc(Cl)c(-n2cc3c(n2)C(F)(F)CC3)c(Cl)c1	15000 µM
COC1(C)c2cn(-c3c(Cl)cc(C(F)(F)F)cc3Cl)nc2CC1F (stereo unspecified)	1800 µM

tested on: Ctenocephalides felis; experiment: Insecticidal activity against heterozygous S/A flea by contact assay; assay type: functional; conditions: not given

Structure (SMILES)	LC50
FC(F)(F)c1cc(Cl)c(-n2cc3c(n2)CCC3)c(Cl)c1	7000 µM

tested on: Ctenocephalides felis; experiment: Insecticidal activity against ARC sensitive homozygous alanine A/A flea at 100 mM by contact assay; assay type: functional; conditions: not given; how it was run: as §2

Structure (SMILES)	Activity
CC1(O)c2cn(-c3c(Cl)cc(C(F)(F)F)cc3Cl)nc2CC1(F)F (stereo unspecified)	100%
CC1(O)c2cn(-c3c(Cl)cc(C(F)(F)F)cc3Cl)nc2C(F)C1F (stereo unspecified)	100%
FC1c2nn(-c3c(Cl)cc(C(F)(F)F)cc3Cl)cc2C(F)(F)C1F (stereo unspecified)	100%
FC(F)(F)c1cc(Cl)c(-n2cc3c(n2)C(F)(F)CC3)c(Cl)c1	100%
O=C1CC(F)(F)c2nn(-c3c(Cl)cc(C(F)(F)F)cc3Cl)cc21	40%
COC1(C)c2cn(-c3c(Cl)cc(C(F)(F)F)cc3Cl)nc2CC1F (stereo unspecified)	100%
FC(F)(F)c1cc(Cl)c(-n2cc3c(n2)CCC3)c(Cl)c1	100%
COC1CC(F)(F)c2nn(-c3c(Cl)cc(C(F)(F)F)cc3Cl)cc21 (stereo unspecified)	100%
O=C1c2cn(-c3c(Cl)cc(C(F)(F)F)cc3Cl)nc2CC1(F)F	40%
CC1(F)CC(F)(F)c2nn(-c3c(Cl)cc(C(F)(F)F)cc3Cl)cc21 (stereo unspecified)	100%
FC(F)(F)c1cc(Cl)c(-n2cc3c(n2)C(F)(F)CC3(F)F)c(Cl)c1	100%

tested on: Ctenocephalides felis; experiment: Insecticidal activity against cyclodiene resistant allele-homozygous serine S/S flea at 100 mM by contact assay; assay type: functional; conditions: not given; how it was run: as §2

Structure (SMILES)	Activity
O=C1CC(F)(F)c2nn(-c3c(Cl)cc(C(F)(F)F)cc3Cl)cc21	1%
COC1CC(F)(F)c2nn(-c3c(Cl)cc(C(F)(F)F)cc3Cl)cc21 (stereo unspecified)	3%
O=C1c2cn(-c3c(Cl)cc(C(F)(F)F)cc3Cl)nc2CC1(F)F	1%
CC1(F)CC(F)(F)c2nn(-c3c(Cl)cc(C(F)(F)F)cc3Cl)cc21 (stereo unspecified)	3%
FC(F)(F)c1cc(Cl)c(-n2cc3c(n2)C(F)(F)CC3(F)F)c(Cl)c1	60.7%

tested on: not listed separately; experiment: (§3) Half life in mouse liver microsome; assay type: ADME; conditions: liver microsomes

Structure (SMILES)	half-life
COC1(C)c2cn(-c3c(Cl)cc(C(F)(F)F)cc3Cl)nc2CC1F (stereo unspecified)	2.42 h

species: Mus musculus; experiment: as §3; assay type: ADME; conditions: microsomes

Structure (SMILES)	T1/2
CC1(O)c2cn(-c3c(Cl)cc(C(F)(F)F)cc3Cl)nc2CC1(F)F (stereo unspecified)	Stable

tested on: not listed separately; experiment: (§4) Half life in dog liver microsome; assay type: ADME, Canis lupus familiaris; conditions: liver microsomes

Structure (SMILES)	half-life
CC1(O)c2cn(-c3c(Cl)cc(C(F)(F)F)cc3Cl)nc2CC1(F)F (stereo unspecified)	8.45 h

species: Canis familiaris; experiment: as §4; assay type: ADME, Canis lupus familiaris; conditions: microsomes

Structure (SMILES)	T1/2
COC1(C)c2cn(-c3c(Cl)cc(C(F)(F)F)cc3Cl)nc2CC1F (stereo unspecified)	Stable

species: Mus musculus; experiment: Clearance in mouse; assay type: ADME, organism-based; conditions: in vitro

Structure (SMILES)	CL
CC1(O)c2cn(-c3c(Cl)cc(C(F)(F)F)cc3Cl)nc2CC1(F)F (stereo unspecified)	Stable
COC1(C)c2cn(-c3c(Cl)cc(C(F)(F)F)cc3Cl)nc2CC1F (stereo unspecified)	34.1 pmol/min/mg

species: Canis familiaris; experiment: Clearance in dog; assay type: ADME, organism-based, Canis lupus familiaris; conditions: in vitro

Structure (SMILES)	CL
CC1(O)c2cn(-c3c(Cl)cc(C(F)(F)F)cc3Cl)nc2CC1(F)F (stereo unspecified)	296.9 pmol/min/mg
COC1(C)c2cn(-c3c(Cl)cc(C(F)(F)F)cc3Cl)nc2CC1F (stereo unspecified)	Stable

biological target: GABA-A receptor; anion channel; experiment: Binding affinity to mouse brain GABA receptor; conditions: not given
How it was run: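 Displacement of [3H]EBOB (5.2 nM, 38 Ci/mmol) from neuronal membranes (0.5–1.0 mg/mL), housefly or mouse brain, in ice-cold 10 mM phosphate, 300 mM NaCl, pH 7.5. Compound added from DMSO. Membrane-free wells served as controls. Incubated 45 min at 24 °C, then filtered on polyethylenimine-soaked glass fiber and bound radioactivity counted. IC50 (50% of maximal inhibition) taken from 24–48 concentrations.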

Structure (SMILES)	IC50
CC1(O)c2cn(-c3c(Cl)cc(C(F)(F)F)cc3Cl)nc2CC1(F)F (stereo unspecified)	2.3 µM
CC1(O)c2cn(-c3c(Cl)cc(C(F)(F)F)cc3Cl)nc2C(F)C1F (stereo unspecified)	> 10 µM
FC1c2nn(-c3c(Cl)cc(C(F)(F)F)cc3Cl)cc2C(F)(F)C1F (stereo unspecified)	0.175 µM
FC(F)(F)c1cc(Cl)c(-n2cc3c(n2)C(F)(F)CC3)c(Cl)c1	2.8 µM
COC1(C)c2cn(-c3c(Cl)cc(C(F)(F)F)cc3Cl)nc2CC1F (stereo unspecified)	12 µM
FC(F)(F)c1cc(Cl)c(-n2cc3c(n2)CCC3)c(Cl)c1	1.6 µM
COC1CC(F)(F)c2nn(-c3c(Cl)cc(C(F)(F)F)cc3Cl)cc21 (stereo unspecified)	3.7 µM
CC1(F)CC(F)(F)c2nn(-c3c(Cl)cc(C(F)(F)F)cc3Cl)cc21 (stereo unspecified)	> 10 µM
FC(F)(F)c1cc(Cl)c(-n2cc3c(n2)C(F)(F)CC3(F)F)c(Cl)c1	0.3 µM
